This note sets out measurements from ChEMBL document CHEMBL3352274, “Oxadiazoles and thiadiazoles: novel α-glucosidase inhibitors” (Bioorg Med Chem, 2014).

Assay [1] is described as follows: Inhibition of alpha-glucosidase (unknown origin) using p-nitrophenyl-alpha-D-glucopyranoside substrate measured up to 30 mins by multiplate spectrophotometry. Set-up: species or system Homo sapiens. The essentials: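 Enzyme 0.2 U/mL in phosphate buffered saline, preincubated with test compounds at various concentrations, 15 min, 37 °C. Assay in 0.1 M phosphate buffer pH 6.8 at 37 °C. Triplicate reactions, acarbose as standard. % inhibition = 100 − (OD test/OD control) × 100. IC50 by enzyme kinetics fitting.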

The subject of assay [2] is 3T3. In words: Cytotoxicity against […] 3T3 cells by MTT assay. Particulars: Mus musculus, NIH3T3; call rule not given here.
Assay [3] addresses Carbonic anhydrase 2 (Bos taurus) (UniProt P00921). In words: Inhibition of carbonic anhydrase 2 (unknown origin) using 4-NPA substrate after 15 mins by spectrophotometry.
The nature of assay [4]: (§1) Inhibition of snake venom phosphodiesterase 1 using bis(p-nitrophenyl) phosphate substrate after 30 mins by spectrophotometry. Set-up: species or system Serpentes. The essentials:
(§2)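 Assayed in 33 mM Tris–HCl buffer (pH 8.8) with 30 mM Mg-acetate as co-factor, 0.000742 U of enzyme and 0.33 mM substrate. After 30 min of incubation, activity was followed at 37 °C as p-nitrophenol release at 410 nm. Initial rates were taken as change in OD/min. All reactions were run in triplicate, with EDTA as positive control.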

Assay [5] relates to Serpentes. The description is as §1. Set-up: concentration or dose not given beside the values. The method in brief:
as §2

Assay [6] can be described thus: Non-competitive inhibition of alpha-glucosidase (unknown origin) by Lineweaver-Burk plot. Set-up: species or system Homo sapiens. The essentials: (§3)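 Mode of inhibition from Lineweaver–Burk plots (1/rate vs 1/substrate concentration) at varying inhibitor concentrations, tracking Km and Vmax. Ki from secondary re-plots of Lineweaver–Burk slopes vs inhibitor concentration and from Dixon plots (1/rate vs inhibitor concentration). Each point mean of three experiments.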

Assay [7] in a line: Competitive inhibition of alpha-glucosidase (unknown origin) by Lineweaver-Burk plot. Set-up: species or system Homo sapiens. The method in brief:
as §3

On to `O=C(CSc1nnc(-c2cccnc2)o1)c1ccc(Br)cc1`, for which, in assay [1], the IC50 entry is listed as “Not Active”.
With `O=C(CSc1nnc(-c2ccccc2)o1)c1cccc(F)c1`, in assay [1], the IC50 result is recorded as “Not Active”.
On the same count and under the same terms, the same measure for `O=C(CSc1nnc(-c2ccccc2)o1)c1ccc(Cl)cc1`: “Not Active”; for `COc1cccc(C(=O)CSc2nnc(-c3ccc(Cl)cc3)o2)c1`: “Not Active”.
For the compound `O=C(CSc1nnc(-c2ccc(OCc3ccccc3)cc2)o1)c1cccc(O)c1`, the IC50 in assay [2] was above 30 µM; in assay [1] (read-out: IC50), 17.9 µM; in assay [3], “Not Active”; in assay [4], “Not Active”. Moreover, the values for the inhibition in assay [3] and in assay [5] were 48.2% and 1.8%, respectively. In assay [6], this compound gave a Ki of 11.2 µM.
On to `O=C(CSc1nnc(-c2ccc(Cl)cc2)o1)c1cccc(Cl)c1`, for which the IC50 result in assay [1] is listed as “Not Active”.
On to `COc1ccc(C(=O)CSc2nnc(-c3ccccc3)o2)cc1`, for which the IC50 result in assay [1] was “Not Active”.
For the compound `COc1ccccc1C(=O)CSc1nnc(SCC(=O)c2ccccc2OC)s1`, the IC50 in assay [1] (read-out: IC50) was determined as 94.3 µM.
Consider `O=C(CSc1nnc(-c2ccccc2)o1)c1ccc(Cl)c(Cl)c1`, for which the IC50 in assay [1] (read-out: IC50) is 74.2 µM.
Still for that read-out and setting: the same measure for `O=C(CSc1nnc(-c2ccc(Cl)cc2)o1)c1cccc(F)c1`: 49.1 µM.
As to `O=C(CSc1nnc(-c2cccnc2)o1)c1cccc(O)c1`, the IC50 entry in assay [1] is “Not Active”.
Consider `O=C(CSc1nnc(-c2cccnc2)o1)c1ccc(Cl)cc1`, for which the concentration for half-maximal inhibition (IC50) result in assay [1] is recorded as “Not Active”.
The same measure, in the same setting: the same measure for `O=C(CSc1nnc(-c2cccnc2)o1)c1cccc(F)c1`: “Not Active”; for `O=C(CSc1nnc(-c2ccccc2)o1)c1ccc(Br)cc1`: “Not Active”.
Take `O=C(CSc1nnc(-c2cccnc2)o1)c1ccc([N+](=O)[O-])cc1`: the IC50 entry in assay [1] is “Not Active”.
With `O=C(CSc1nnc(-c2ccccc2)o1)c1cccc(Cl)c1`, the IC50 entry in assay [1] is recorded as “Not Active”.
`O=C(CSc1nnc(SCC(=O)c2ccc([N+](=O)[O-])cc2)s1)c1ccc([N+](=O)[O-])cc1`: the IC50 entry in assay [1] is on record as “Not Active”.
Regarding `O=C(CSc1nnc(-c2ccc(Cl)cc2)o1)c1ccc(-c2ccccc2)cc1`, the IC50 result in assay [1] is “Not Active”.
With `O=C(CSc1nnc(-c2ccc(Cl)cc2)o1)c1cc2ccccc2oc1=O`, in assay [1], the IC50 result is “Not Active”.
For `O=C(CSc1nnc(SCC(=O)c2ccc(Cl)c(Cl)c2)s1)c1ccc(Cl)c(Cl)c1`, the IC50 entry in assay [1] is “Not Active”.
Turning to `O=C(CSc1nnc(-c2ccccc2)o1)c1cccc(O)c1`, the IC50 in assay [1] (read-out: IC50) turned out to be 112 µM.
For the compound `O=C(CSc1nnc(SCC(=O)c2cccc(O)c2)s1)c1cccc(O)c1`, the IC50 in assay [2] is above 30 µM; in assay [1] (read-out: IC50), 20.4 µM; in assay [3], “Not Active”; in assay [4], “Not Active”. Moreover, the inhibition in assay [3] was 42.9%; in assay [5], 4.6%. This compound came in with a Ki in assay [6] of 14.3 µM.
`O=C(CSc1nnc(SCC(=O)c2ccc(-c3ccccc3)cc2)s1)c1ccc(-c2ccccc2)cc1`: the IC50 in assay [1] (read-out: IC50) is 51.8 µM.
Regarding `O=C(CSc1nnc(SCC(=O)c2ccc(Cl)cc2)s1)c1ccc(Cl)cc1`, the IC50 entry in assay [1] is on record as “Not Active”.
Take `COc1cccc(C(=O)CSc2nnc(-c3ccccc3)o2)c1`: in assay [1] (read-out: IC50), the IC50 was determined as 184 µM.
Consider `O=C(CSc1nnc(-c2ccc(Cl)cc2)o1)c1ccc(Cl)cc1`, for which the IC50 result in assay [1] is reported as “Not Active”.
As for `COc1ccc(C(=O)CSc2nnc(-c3ccc(Cl)cc3)o2)cc1`, the IC50 entry in assay [1] is recorded as “Not Active”.
Consider `O=C(CSc1nnc(-c2ccc(Cl)cc2)o1)c1cccc(O)c1`, for which the IC50 is above 30 µM in assay [2], 24.1 µM in assay [1] (read-out: IC50), “Not Active” in assay [3] and “Not Active” in assay [4]. Besides, the inhibition in assay [3] was 9%; in assay [5], 26%. This compound also had a Ki in assay [6] of 12 µM.
Consider `COc1ccc(C(=O)CSc2nnc(-c3ccc(OCc4ccccc4)cc3)o2)cc1`, for which the IC50 entry in assay [1] is recorded as “Not Active”.
In the case of `O=C(CSc1nnc(SCC(=O)c2ccc(Br)cc2)s1)c1ccc(Br)cc1`, the IC50 in assay [1] (read-out: IC50) worked out at 166 µM.
Consider `C[C@H]1O[C@H](O[C@H]2[C@H](O)[C@@H](O)[C@@H](O[C@H]3[C@H](O)[C@@H](O)C(O)O[C@@H]3CO)O[C@@H]2CO)[C@H](O)[C@@H](O)[C@@H]1N[C@H]1C=C(CO)[C@@H](O)[C@H](O)[C@H]1O` (some centres undefined) [ACARBOSE], for which the IC50 in assay [1] (read-out: IC50) came to 937 µM. The compound further yielded a Ki in assay [7] of 890 µM.
`COc1ccccc1C(=O)CSc1nnc(-c2ccc(Cl)cc2)o1`: the IC50 in assay [1] (read-out: IC50) was found to be 81.6 µM.
For `O=C(CSc1nnc(SCC(=O)c2ccccc2)s1)c1ccccc1`, the IC50 is above 30 µM in assay [2], 10.8 µM in assay [1] (read-out: IC50), “Not Active” in assay [3] and “Not Active” in assay [4]. In addition, the affinity in assay [7] corresponds to a Ki of 6 µM. Also, the inhibition worked out at 33.8% in assay [3] and 12.3% in assay [5].
For the compound `COc1ccc(C(=O)CSc2nnc(SCC(=O)c3ccc(OC)cc3)s2)cc1`, the IC50 entry in assay [1] is on record as “Not Active”.
`O=C(CSc1nnc(-c2cccnc2)o1)c1ccc(-c2ccccc2)cc1`: the IC50 in assay [1] (read-out: IC50) amounted to 125 µM.
As for `COc1ccccc1C(=O)CSc1nnc(-c2ccc(OCc3ccccc3)cc2)o1`, the IC50 in assay [2] was above 30 µM; in assay [1] (read-out: IC50), 11.8 µM; in assay [3], “Not Active”; in assay [4] it was “Not Active”. Besides, the inhibition was 33% in assay [3] and 8.5% in assay [5]. This compound had a Ki in assay [6] of 4.36 µM.
In the case of `O=C(CSc1nnc(SCC(=O)c2cccc(F)c2)s1)c1cccc(F)c1`, the IC50 in assay [1] (read-out: IC50) was found to be 24.6 µM.
`O=C(CSc1nnc(-c2cccnc2)o1)c1cc2ccccc2oc1=O`: the IC50 result in assay [1] is on record as “Not Active”.
